The values that follow come from ChEMBL document CHEMBL3102769, “Synthesis, docking simulation, biological evaluations and 3D-QSAR study of 5-Aryl-6-(4-methylsulfonyl)-3-(metylthio)-1,2,4-triazine as selective cyclooxygenase-2 inhibitors” (Bioorg Med Chem, 2014).

Experiment [1] addresses T1, Prostaglandin G/H synthase 1 (Ovis aries, UniProt P05979).
T1 sequence (P05979 whole entry): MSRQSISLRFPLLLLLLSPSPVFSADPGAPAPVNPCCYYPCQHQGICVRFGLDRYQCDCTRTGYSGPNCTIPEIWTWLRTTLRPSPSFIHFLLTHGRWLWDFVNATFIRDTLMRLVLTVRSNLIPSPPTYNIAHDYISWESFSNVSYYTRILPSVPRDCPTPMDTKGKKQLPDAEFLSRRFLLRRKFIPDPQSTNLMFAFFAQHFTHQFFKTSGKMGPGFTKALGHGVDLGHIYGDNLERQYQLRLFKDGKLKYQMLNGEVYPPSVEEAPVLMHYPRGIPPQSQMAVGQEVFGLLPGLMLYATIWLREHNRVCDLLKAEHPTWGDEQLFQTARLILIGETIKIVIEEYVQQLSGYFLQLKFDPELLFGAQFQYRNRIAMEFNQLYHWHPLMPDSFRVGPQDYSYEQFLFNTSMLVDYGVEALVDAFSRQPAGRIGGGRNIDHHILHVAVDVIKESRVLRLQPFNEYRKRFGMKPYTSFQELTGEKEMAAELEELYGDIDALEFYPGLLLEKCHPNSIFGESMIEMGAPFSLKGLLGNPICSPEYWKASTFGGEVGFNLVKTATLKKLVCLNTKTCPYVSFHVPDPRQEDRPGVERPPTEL
In words: Inhibition of ovine COX1 using arachidonic acid as substrate by chemiluminescence assay. An outline of the steps: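 Ovine COX-1 chemiluminescent inhibitor screening kit: heme-catalyzed hydroperoxidase activity generates luminescence with a cyclic naphthalene hydrazide and arachidonic acid substrate. Luminescence serves as the index of catalytic activity. IC50 is the concentration giving 50% inhibition of enzyme activity.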

Experiment [2] has as its system Rattus norvegicus. In words: Antiinflammatory activity in Wistar rat assessed as change in carrageenan-induced hind paw thickness at 3 mg/kg, ip administered 30 mins prior to carrageenan-challenge measured after 1 hr (reference value: 1.84 +/- 0.41 mm). The conditions noted are these: route intraperitoneal. It is filed as functional. For orientation: Carrageenan injected into the paw causes an acute inflammation.

The subject of experiment [3] is Rattus norvegicus. The experiment is described as follows: Antiinflammatory activity in Wistar rat assessed as change in carrageenan-induced hind paw thickness at 3 mg/kg, ip administered 30 mins prior to carrageenan-challenge measured after 2 hrs (reference value: 1.86 +/- 0.38 mm). In kind it is functional. Particulars: route intraperitoneal.
For experiment [4], the system named is Rattus norvegicus. The experiment is described as follows: Antiinflammatory activity in Wistar rat assessed as change in carrageenan-induced hind paw thickness at 3 mg/kg, ip administered 30 mins prior to carrageenan-challenge measured after 3 hrs (reference value: 1.78 +/- 0.39 mm). In kind it is functional. Particulars: route intraperitoneal.
Experiment [5] relates to Rattus norvegicus. In words: Antiinflammatory activity in Wistar rat assessed as change in carrageenan-induced hind paw thickness at 6 mg/kg, ip administered 30 mins prior to carrageenan-challenge measured after 1 hr (reference value: 1.84 +/- 0.41 mm). Particulars: route intraperitoneal. In kind it is functional.
Experiment [6] has as its system Rattus norvegicus. The experiment is described as follows: Antiinflammatory activity in Wistar rat assessed as change in carrageenan-induced hind paw thickness at 6 mg/kg, ip administered 30 mins prior to carrageenan-challenge measured after 2 hrs (reference value: 1.86 +/- 0.38 mm). It is filed as functional. Particulars: route intraperitoneal.
For experiment [7], the system named is Rattus norvegicus. The experiment is described as follows: Antiinflammatory activity in Wistar rat assessed as change in carrageenan-induced hind paw thickness at 6 mg/kg, ip administered 30 mins prior to carrageenan-challenge measured after 3 hrs (reference value: 1.78 +/- 0.39 mm). It is filed as functional. Particulars: route intraperitoneal.
Experiment [8] has as its system Mus musculus. The experiment is described as follows: Antinociceptive activity in Swiss albino mouse assessed as licking time in primary neurogenic period at 3 mg/kg, ip administered 30 mins prior to formalin-challenge (reference value: 80 +/- 19 seconds). It is filed as functional. Particulars: route intraperitoneal.
In experiment [9] the test system is Mus musculus. The experiment is described as follows: Antinociceptive activity in Swiss albino mouse assessed as licking time in primary neurogenic period at 6 mg/kg, ip administered 30 mins prior to formalin-challenge (reference value: 80 +/- 19 seconds). It is filed as functional. The conditions noted are these: route intraperitoneal.
Experiment [10] has as its system Mus musculus. In words: Antinociceptive activity in Swiss albino mouse assessed as licking time in secondary inflammatory period at 3 mg/kg, ip administered 30 mins prior to formalin-challenge (reference value: 217 +/- 68.5 seconds). It is filed as functional. The conditions noted are these: route intraperitoneal.
Experiment [11] relates to Mus musculus. The experiment is described as follows: Antinociceptive activity in Swiss albino mouse assessed as licking time in secondary inflammatory period at 6 mg/kg, ip administered 30 mins prior to formalin-challenge (reference value: 217 +/- 68.5 seconds). In kind it is functional. The conditions noted are these: route intraperitoneal.
Experiment [12] concerns Rattus norvegicus. In words: Antiinflammatory activity in Wistar rat assessed as change in carrageenan-induced hind paw thickness at 5 mg/kg, ip administered 30 mins prior to carrageenan-challenge measured after 1 hr (reference value: 1.84 +/- 0.41 mm). It is filed as functional. The conditions noted are these: route intraperitoneal.
Experiment [13] concerns Rattus norvegicus. The experiment is described as follows: Antiinflammatory activity in Wistar rat assessed as change in carrageenan-induced hind paw thickness at 5 mg/kg, ip administered 30 mins prior to carrageenan-challenge measured after 2 hrs (reference value: 1.86 +/- 0.38 mm). In kind it is functional. Particulars: route intraperitoneal.
Experiment [14] deals with Rattus norvegicus. In words: Antiinflammatory activity in Wistar rat assessed as change in carrageenan-induced hind paw thickness at 5 mg/kg, ip administered 30 mins prior to carrageenan-challenge measured after 3 hrs (reference value: 1.78 +/- 0.39 mm). It is filed as functional. The conditions noted are these: route intraperitoneal.
The subject of experiment [15] is Mus musculus. In words: Antinociceptive activity in Swiss albino mouse assessed as licking time in primary neurogenic period at 5 mg/kg, ip administered 30 mins prior to formalin-challenge (reference value: 80 +/- 19 seconds). The conditions noted are these: route intraperitoneal. It is filed as functional.
Experiment [16] concerns Mus musculus. The experiment is described as follows: Antinociceptive activity in Swiss albino mouse assessed as licking time in secondary inflammatory period at 5 mg/kg, ip administered 30 mins prior to formalin-challenge (reference value: 217 +/- 68.5 seconds). It is filed as functional. The conditions noted are these: route intraperitoneal.

The IC50 is the concentration that inhibits the measured activity by half. A low value points to greater potency. Compound `COc1ccc(-c2nc(SC)nnc2-c2ccc(S(C)(=O)=O)cc2)cc1` showed an IC50 in [1] of 50.1 µM. Further, the Activity in the experiment on Rattus norvegicus [2] is reported as 0.96 mm; in the experiment on Rattus norvegicus [3], 0.72 mm; with Rattus norvegicus [4] it was 0.64 mm; in the experiment with Rattus norvegicus [5], 0.58 mm; in the experiment with Rattus norvegicus [6] it was 0.43 mm; in the experiment with Rattus norvegicus [7], 0.3 mm. Besides, the Time in the experiment with Mus musculus [8] amounted to 46 s; with Mus musculus [9], 49 s; with Mus musculus [10], 227 s; in the experiment with Mus musculus [11] it was 118 s.

In [1], `CSc1nnc(-c2ccc(S(C)(=O)=O)cc2)c(-c2ccc(Cl)cc2)n1` showed an IC50 of 39.5 µM. In addition, the Activity with Rattus norvegicus [2] was found to be 1 mm; in the experiment on Rattus norvegicus [3], 0.71 mm; in the experiment on Rattus norvegicus [4], 0.54 mm; in the experiment with Rattus norvegicus [5], 0.89 mm; with Rattus norvegicus [6] it was 0.58 mm; in the experiment on Rattus norvegicus [7], 0.41 mm. Also, the Time in the experiment with Mus musculus [8] is listed as 30 s; with Mus musculus [9], 37 s; in the experiment on Mus musculus [10], 85 s; in the experiment with Mus musculus [11], 140 s.

Compound `CSc1nnc(-c2ccc(S(C)(=O)=O)cc2)c(-c2ccc(F)cc2)n1` came in with an IC50 in experiment [1] of 51.6 µM. Besides, the Activity is reported as 1.24 mm in the experiment on Rattus norvegicus [2]; 1.16 mm in the experiment with Rattus norvegicus [3]; 0.97 mm in the experiment on Rattus norvegicus [4]; 0.75 mm in the experiment with Rattus norvegicus [5]; 0.56 mm in the experiment with Rattus norvegicus [6]; 0.34 mm in the experiment on Rattus norvegicus [7]. Also, the Time in the experiment with Mus musculus [8] is 52 s; in the experiment with Mus musculus [9], 34 s; with Mus musculus [10], 127 s; in the experiment on Mus musculus [11], 152 s.

`CSc1nnc(-c2ccc(S(C)(=O)=O)cc2)c(-c2ccc(C)cc2)n1`: the IC50 in [1] is 52.4 µM. Moreover, the Activity stood at 0.87 mm in the experiment on Rattus norvegicus [2]; 0.68 mm in the experiment with Rattus norvegicus [3]; 0.55 mm in the experiment on Rattus norvegicus [4]; 0.98 mm in the experiment with Rattus norvegicus [5]; 0.8 mm in the experiment with Rattus norvegicus [6]; 0.67 mm in the experiment on Rattus norvegicus [7]. Besides, the Time was 49 s in the experiment with Mus musculus [8], 61 s with Mus musculus [9], 175 s with Mus musculus [10] and 139 s in the experiment on Mus musculus [11].

As to `CSc1nnc(-c2ccc(S(C)(=O)=O)cc2)c(-c2ccccc2)n1`, the IC50 in experiment [1] amounted to 54.4 µM. In addition, the Activity with Rattus norvegicus [2] is 1.45 mm; in the experiment on Rattus norvegicus [3], 1.77 mm; in the experiment on Rattus norvegicus [4] it was 1.19 mm; with Rattus norvegicus [5] it was 1.09 mm; in the experiment on Rattus norvegicus [6], 0.94 mm; in the experiment with Rattus norvegicus [7], 0.83 mm. Besides, the Time was found to be 57 s in the experiment on Mus musculus [8], 58 s with Mus musculus [9], 133 s in the experiment with Mus musculus [10] and 155 s in the experiment on Mus musculus [11].

`COc1ccc2c(c1)c(CC(=O)O)c(C)n2C(=O)c1ccc(Cl)cc1` [INDOMETHACIN]: the Activity with Rattus norvegicus [12] worked out at 1.05 mm; with Rattus norvegicus [13] it was 0.81 mm; with Rattus norvegicus [14] it was 0.57 mm. Further, the Time with Mus musculus [15] was found to be 45 s; with Mus musculus [16], 127 s.
